In ChEMBL document CHEMBL4138092, “Antibacterial activity and mechanism of action of the benzazole acrylonitrile-based compounds: In vitro, spectroscopic, and docking studies” (2017):
Converted amounts (≈) assume the structure as drawn. The source made the active and inactive calls. The rule behind the calls is not given here.

What was measured:
[1] = test system: Pseudomonas aeruginosa; assay: Antibacterial activity against Pseudomonas aeruginosa ATCC 27853 after 24 to 48 hrs by agar well diffusion method; format: functional
Procedure, shortened: (§1)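 Mueller Hinton agar plates spread with bacteria (10⁶ cells/ml). Wells were filled with 50 µl of compound and incubated at 37 °C for 24–48 h. The inhibition zone diameter (mm) was measured with a transparent scale. Amoxicillin 5.0 mg/ml at 50 µl/well served as the positive control.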

[2] = test system: Escherichia coli; assay: Antibacterial activity against Escherichia coli ATCC 25922 after 24 to 48 hrs by agar well diffusion method; format: functional; procedure, shortened: as §1
[3] = test system: Escherichia coli; assay: Induction of morphological changes in Escherichia coli ATCC 25922 assessed as cell crack at 0.2 ppm after 2 hrs by uranyl acetate staining based transmission electron microscopic analysis; format: functional, organism-based
Procedure, shortened: (§2)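 E. coli was exposed for 2 h, alongside untreated controls processed identically. Pellets were fixed in Karnovsky's fixative (2% paraformaldehyde, 2.5% glutaraldehyde) for 3–4 h at 25 °C, then washed in 0.1 M phosphate pH 7.2. Cells were adsorbed onto formvar-carbon copper grids and stained 5 min in […] aqueous uranyl acetate. Grids were imaged by TEM at 80 kV.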

[4] = test system: Escherichia coli ATCC 25922; assay: Inhibition of beta-lactamase in Escherichia coli ATCC 25922 assessed as potentiation of amoxicillin induced antibacterial activity at 10 to 100% amoxicillin to compound dilution after 24 hrs by agar well diffusion method
Procedure, shortened: (§3)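 Amoxicillin (1.0 µg/ml) was combined with test compound and diluted to 100, 80, 60, 40, 10 and 5%. The mixtures were serially diluted in sterile water, and 100 µl was added to 900 µl nutrient broth. Tubes were inoculated with 10 µl of 10⁵ cells/ml and held 24 h at 37±1 °C. Growth/no growth was scored visually. Controls were bacteria in broth alone and sterile broth alone.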

[5] = test system: Escherichia coli ATCC 25922; assay: Inhibition of beta-lactamase in Escherichia coli ATCC 25922 assessed as potentiation of amoxicillin induced antibacterial activity after 24 hrs by agar well diffusion method; procedure, shortened: as §3
[6] = test system: Escherichia coli; assay: Induction of morphological changes in Escherichia coli ATCC 25922 assessed as cell rupture at 0.2 ppm after 2 hrs by uranyl acetate staining based transmission electron microscopic analysis; format: functional, organism-based; procedure, shortened: as §2
[7] = test system: Escherichia coli ATCC 25922; assay: Inhibition of beta-lactamase in Escherichia coli ATCC 25922 assessed as potentiation of amoxicillin induced antibacterial activity by measuring amoxicillin MIC after 24 hrs by agar well diffusion method (reference value: 1.5 ug/ml); procedure, shortened: as §3
[8] = target: Beta-lactamase (Escherichia coli) (UniProt Q53TY8); assay: Binding affinity to Escherichia coli beta-lactamase in phosphate buffer at pH 7.4 at 6 10^-5M after 3 mins by UV-vis spectroscopic analysis
Procedure, shortened: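 Compound at 6 × 10^-5 M in 0.01 M phosphate buffer pH 7.4 was titrated with 10 µl aliquots of 1 × 10^-6 M β-lactamase. Absorbance spectra were recorded at 200–700 nm after 3 min equilibration per addition, continuing until no further change (saturation).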

[9] = target: Beta-lactamase (Staphylococcus aureus) (UniProt P00807); assay: Inhibition of beta-lactamase in Staphylococcus aureus ATCC 25923 assessed as potentiation of amoxicillin induced antibacterial activity at 10 to 100% amoxicillin to compound dilution after 24 hrs by agar well diffusion method; procedure, shortened: as §3
[10] = test system: Staphylococcus aureus; assay: Antibacterial activity against Staphylococcus aureus ATCC 25923 after 24 to 48 hrs by agar well diffusion method; format: functional; procedure, shortened: as §1
[11] = target: Beta-lactamase (Staphylococcus aureus) (UniProt P00807); assay: Inhibition of beta-lactamase in Staphylococcus aureus ATCC 25923 assessed as potentiation of amoxicillin induced antibacterial activity at 5% amoxicillin to compound dilution after 24 hrs by agar well diffusion method; procedure, shortened: as §3
[12] = target: Beta-lactamase (Escherichia coli) (UniProt Q53TY8); assay: Binding affinity to Escherichia coli beta-lactamase in phosphate buffer at pH 7.4 at 6 10^-5M by CD spectral analysis
Procedure, shortened: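 Successive additions of compound (6 × 10^-5 M) were made to 1.0 mL β-lactamase in phosphate buffer pH 7.4. CD spectra were recorded at 25 °C over 200–700 nm, scan speed 50 nm/min, bandwidth 1 nm.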

[13] = target: Beta-lactamase (Staphylococcus aureus) (UniProt P00807); assay: Inhibition of beta-lactamase in Staphylococcus aureus ATCC 25923 assessed as potentiation of amoxicillin induced antibacterial activity by measuring amoxicillin MIC after 24 hrs by agar well diffusion method (reference value: 1.5 ug/ml); procedure, shortened: as §3
[14] = test system: Bacillus spizizenii; assay: Antibacterial activity against Bacillus subtilis ATCC 6633 after 24 to 48 hrs by agar well diffusion method; format: functional; procedure, shortened: as §1
[15] = test system: Staphylococcus aureus; assay: Antibacterial activity against Staphylococcus aureus ATCC 25923 after 24 hrs by agar well diffusion method; format: functional; conditions: ATCC 25923, 24 h
[16] = test system: Bifidobacterium longum subsp. infantis; assay: Inhibition of beta-lactamase in Bifidobacterium infantis assessed as potentiation of amoxicillin induced antibacterial activity at 10 to 100% amoxicillin to compound dilution after 24 hrs by agar well diffusion method; procedure, shortened: as §3
[17] = test system: Bifidobacterium longum subsp. infantis; assay: Inhibition of beta-lactamase in Bifidobacterium infantis assessed as potentiation of amoxicillin induced antibacterial activity by measuring amoxicillin MIC after 24 hrs by agar well diffusion method (reference value: 1.5 ug/ml); procedure, shortened: as §3
[18] = target: Beta-lactamase (Pseudomonas aeruginosa) (UniProt Q8RL90); assay: Inhibition of beta-lactamase in Pseudomonas aeruginosa ATCC 27853 assessed as potentiation of amoxicillin induced antibacterial activity at 5% amoxicillin to compound dilution after 24 hrs by agar well diffusion method; procedure, shortened: as §3
[19] = test system: Escherichia coli; assay: Antibacterial activity against Escherichia coli ATCC 25922 after 24 hrs by agar well diffusion method; format: functional; conditions: ATCC 25922, 24 h
[20] = test system: Bifidobacterium longum; assay: Antibacterial activity against Bifidobacterium infantis after 24 hrs by agar well diffusion method; format: functional, Bifidobacterium longum subsp. infantis
[21] = test system: Bacillus spizizenii; assay: Antibacterial activity against Bacillus subtilis ATCC 6633 after 24 hrs by agar well diffusion method; format: functional; conditions: ATCC 6633, 24 h
[22] = target: Beta-lactamase (Pseudomonas aeruginosa) (UniProt Q79MP6); assay: Inhibition of beta-lactamase in Pseudomonas aeruginosa ATCC 27853 assessed as potentiation of amoxicillin induced antibacterial activity at 10 to 100% amoxicillin to compound dilution after 24 hrs by agar well diffusion method; procedure, shortened: as §3
[23] = test system: Pseudomonas aeruginosa; assay: Antibacterial activity against Pseudomonas aeruginosa ATCC 27853 after 24 hrs by agar well diffusion method; format: functional; conditions: ATCC 27853, 24 h
[24] = target: Beta-lactamase (Escherichia coli) (UniProt Q53TY8); assay: Binding affinity to Escherichia coli beta-lactamase in phosphate buffer at pH 7.4 at 6 10^-5M after 3 mins by fluorescence titration analysis
Procedure, shortened: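 Fixed compound concentration in phosphate buffer pH 7.4, titrated with 10 µl additions of 1 × 10^-6 M β-lactamase. Excitation was 280 or 290 nm depending on compound, with emission scanned 300–600 nm and slits 5–10 nm. Readings followed 3 min equilibration per addition in a 1 cm quartz cell, continuing to saturation.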

[25] = test system: Bifidobacterium longum subsp. infantis; assay: Inhibition of beta-lactamase in Bifidobacterium infantis assessed as potentiation of amoxicillin induced antibacterial activity at 5% amoxicillin to compound dilution after 24 hrs by agar well diffusion method; procedure, shortened: as §3
[26] = target: Beta-lactamase (Pseudomonas aeruginosa) (UniProt Q8RL90); assay: Inhibition of beta-lactamase in Pseudomonas aeruginosa ATCC 27853 assessed as potentiation of amoxicillin induced antibacterial activity after 24 hrs by agar well diffusion method; procedure, shortened: as §3
[27] = target: Beta-lactamase (Staphylococcus aureus) (UniProt P00807); assay: Inhibition of beta-lactamase in Staphylococcus aureus ATCC 25923 assessed as potentiation of amoxicillin induced antibacterial activity after 24 hrs by agar well diffusion method; procedure, shortened: as §3
[28] = test system: Bifidobacterium longum subsp. infantis; assay: Inhibition of beta-lactamase in Bifidobacterium infantis assessed as potentiation of amoxicillin induced antibacterial activity after 24 hrs by agar well diffusion method; procedure, shortened: as §3
[29] = target: Beta-lactamase (Pseudomonas aeruginosa) (UniProt Q79MP6); assay: Inhibition of beta-lactamase in Pseudomonas aeruginosa ATCC 27853 assessed as potentiation of amoxicillin induced antibacterial activity by measuring amoxicillin MIC after 24 hrs by agar well diffusion method (reference value: 1 ug/ml); procedure, shortened: as §3
[30] = test system: Escherichia coli; assay: Induction of morphological changes in Escherichia coli ATCC 25922 assessed as cell damage at 0.2 ppm after 2 hrs by uranyl acetate staining based transmission electron microscopic analysis; format: functional, organism-based; procedure, shortened: as §2
[31] = test system: Escherichia coli ATCC 25922; assay: Inhibition of beta-lactamase in Escherichia coli ATCC 25922 assessed as potentiation of amoxicillin induced antibacterial activity at 5% amoxicillin to compound dilution after 24 hrs by agar well diffusion method; procedure, shortened: as §3

For N#C/C(=C\c1cnc(N)nc1N)c1nc2ccccc2s1, the “inhibition zone (IZ)” value [1] was 28 mm, the “inhibition zone (IZ)” value [2] was 47 mm and the Activity [3] was “Active”. For the same compound, the inhibition [4] was “Active”, the fractional inhibitory concentration index (FICI) [5] was 0.2 and the Activity [6] was “Active”. For the same compound, the MIC [7] was 0.1 mg/L, the Activity [8] was “Active” and the inhibition [9] was “Active”. The “inhibition zone (IZ)” value [10] was 32 mm, the inhibition [11] was “inactive” and the Activity [12] was “Active”. The MIC [13] was 0.8 mg/L, the “inhibition zone (IZ)” value [14] was 40 mm and the MIC [15] was 8 mg/L (≈ 27.2 µM). The inhibition [16] was “Active”, the MIC [17] was 0.1 mg/L and the inhibition [18] was “inactive”. It also gave an MIC [19] of 1 mg/L (≈ 3.4 µM), an MIC [20] of 1 mg/L (≈ 3.4 µM) and an MIC [21] of 8 mg/L (≈ 27.2 µM). For the same compound, the inhibition [22] was “Active”, the MIC [23] was 1 mg/L (≈ 3.4 µM) and the Activity [24] was “Active”. For the same compound, the inhibition [25] was “inactive”, the fractional inhibitory concentration index (FICI) [26] was 0.2 and the fractional inhibitory concentration index (FICI) [27] was 0.2. For the same compound, the fractional inhibitory concentration index (FICI) [28] was 0.2, the MIC [29] was 0.8 mg/L and the Activity [30] was “Active”. The inhibition [31] was “inactive”.
